Active and inactive are the calls of the source. The rule behind the calls is not given here.
Key:
[1] = target: T1, Prostaglandin G/H synthase 1 (Ovis aries) (UniProt P05979); experiment: Inhibition of ovine COX-1 using [14C] arachidonic acid as substrate at 25 uM preincubated for 17 mins before substrate addition measured after 3 mins by thin-layer chromatographic analysis
T1 sequence (whole entry): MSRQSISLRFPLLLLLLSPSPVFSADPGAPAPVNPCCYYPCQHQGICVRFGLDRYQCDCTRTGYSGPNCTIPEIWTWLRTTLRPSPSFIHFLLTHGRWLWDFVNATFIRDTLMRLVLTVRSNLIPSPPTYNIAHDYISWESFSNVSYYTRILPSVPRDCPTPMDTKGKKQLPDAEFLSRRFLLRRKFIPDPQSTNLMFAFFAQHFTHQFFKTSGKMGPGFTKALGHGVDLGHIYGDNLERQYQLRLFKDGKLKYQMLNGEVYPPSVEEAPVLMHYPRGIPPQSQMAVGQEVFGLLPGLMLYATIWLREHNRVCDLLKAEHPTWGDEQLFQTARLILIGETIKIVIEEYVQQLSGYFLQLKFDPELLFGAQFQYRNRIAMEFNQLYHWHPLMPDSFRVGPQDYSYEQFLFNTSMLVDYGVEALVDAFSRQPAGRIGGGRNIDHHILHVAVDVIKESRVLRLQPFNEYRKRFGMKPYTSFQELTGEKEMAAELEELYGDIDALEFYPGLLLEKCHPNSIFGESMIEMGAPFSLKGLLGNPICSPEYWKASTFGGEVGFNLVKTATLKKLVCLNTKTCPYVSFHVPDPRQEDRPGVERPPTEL

[2] = target: T2, Prostaglandin G/H synthase 2 (Mus musculus) (UniProt Q05769); experiment: Inhibition of mouse COX-2 using [14C] arachidonic acid as substrate at 4 uM preincubated for 17 mins before substrate addition measured after 3 mins by thin-layer chromatographic analysis
T2 sequence (whole entry): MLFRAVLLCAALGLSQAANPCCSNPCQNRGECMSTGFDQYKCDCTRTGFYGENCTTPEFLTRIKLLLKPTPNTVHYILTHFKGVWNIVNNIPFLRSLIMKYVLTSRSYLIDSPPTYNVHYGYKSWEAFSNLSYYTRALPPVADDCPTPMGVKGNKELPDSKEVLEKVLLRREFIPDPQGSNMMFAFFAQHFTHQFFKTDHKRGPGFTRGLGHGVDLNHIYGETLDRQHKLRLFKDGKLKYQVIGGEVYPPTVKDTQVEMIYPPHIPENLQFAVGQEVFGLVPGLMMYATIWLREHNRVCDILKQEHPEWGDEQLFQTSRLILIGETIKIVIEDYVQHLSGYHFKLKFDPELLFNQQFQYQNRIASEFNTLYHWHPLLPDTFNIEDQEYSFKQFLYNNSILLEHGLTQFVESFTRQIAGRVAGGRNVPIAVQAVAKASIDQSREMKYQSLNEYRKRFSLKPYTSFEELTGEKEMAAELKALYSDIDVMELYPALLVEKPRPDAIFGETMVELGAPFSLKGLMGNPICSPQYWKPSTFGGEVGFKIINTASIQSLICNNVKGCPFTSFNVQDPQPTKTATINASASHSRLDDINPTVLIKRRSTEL
Method in brief: (§1)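 Purified ovine COX-1 or murine COX-2 preincubated with a single 4 μM inhibitor concentration for 17 min. […] Reaction quenched; radioactive products extracted and quantified. Mean ± SEM of two experiments.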

[3] = target: T1, Prostaglandin G/H synthase 1 (Ovis aries); experiment: Inhibition of ovine COX-1 using [14C] arachidonic acid as substrate at 4 uM preincubated for 17 mins before substrate addition measured after 3 mins by thin-layer chromatographic analysis; method in brief: as §1
[4] = target: T3, Prostaglandin G/H synthase 2 (Homo sapiens) (UniProt P35354); experiment: Inhibition of COX-2 in human HNSCC 1483 cells using [14C] arachidonic acid as substrate at 5 uM preincubated for 30 mins before substrate addition measured after 30 mins; type: cell-based
T3 sequence (whole entry): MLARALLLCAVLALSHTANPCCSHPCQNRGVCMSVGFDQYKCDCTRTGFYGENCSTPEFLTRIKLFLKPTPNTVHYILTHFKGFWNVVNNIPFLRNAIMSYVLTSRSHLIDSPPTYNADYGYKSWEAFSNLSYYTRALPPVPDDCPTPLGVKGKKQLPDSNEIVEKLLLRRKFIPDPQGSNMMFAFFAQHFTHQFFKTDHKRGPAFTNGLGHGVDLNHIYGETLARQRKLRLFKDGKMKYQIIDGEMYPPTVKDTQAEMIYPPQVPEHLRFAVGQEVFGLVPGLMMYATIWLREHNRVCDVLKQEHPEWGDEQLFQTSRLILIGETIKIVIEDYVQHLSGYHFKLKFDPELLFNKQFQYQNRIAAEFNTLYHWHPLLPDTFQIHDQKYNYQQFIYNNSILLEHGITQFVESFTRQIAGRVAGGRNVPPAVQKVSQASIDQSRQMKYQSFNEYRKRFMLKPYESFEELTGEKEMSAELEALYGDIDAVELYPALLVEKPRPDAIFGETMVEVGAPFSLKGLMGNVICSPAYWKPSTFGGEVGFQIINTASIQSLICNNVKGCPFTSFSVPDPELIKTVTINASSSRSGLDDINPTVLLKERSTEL

OVCAR-3 [5] = experiment: Cytotoxicity against human OVCAR3 cells after 2 days by WST1 assay; type: functional, cell-based; conditions: OVCAR-3, 48 h
Method in brief: (§2)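 Viability of human ovarian carcinoma NIH-OVCAR-3 cells, which express COX-1 but no detectable COX-2, after a 2-day compound treatment. Concentrations up to 250 μM tested. EC50 for growth inhibition derived from concentration–response curves.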

[6] = target: T4, Prostaglandin G/H synthase 1 (Ovis aries, UniProt P05979); experiment: Inhibition of ovine COX-1 using [14C] arachidonic acid as substrate preincubated for 17 mins before substrate addition measured after 3 mins by thin-layer chromatographic analysis
T4 sequence (P05979 whole entry): T1 sequence (whole entry)

MDA-MB-231 = experiment: Cytotoxicity against human MDA-MB-231 cells after 48 hrs by WST1 assay; type: functional, cell-based; conditions: MDA-MB-231, 48 h
[7] = target: T5, Prostaglandin G/H synthase 2 (Mus musculus, UniProt Q05769); experiment: Inhibition of mouse COX-2 using [14C] arachidonic acid as substrate preincubated for 17 mins before substrate addition measured after 3 mins by thin-layer chromatographic analysis
T5 sequence (Q05769 whole entry): T2 sequence (whole entry)

OVCAR-3 [8] = experiment: Cytotoxicity against human OVCAR3 cells growth inhibition up to 250 uM after 2 days by WST1 assay; type: functional, cell-based; method in brief: as §2

Structure (SMILES)	inhibition [2]	inhibition [3]	also measured
COc1ccc2c(c1)C(CC(=O)O)=C/C2=C\c1ccc(SC)cc1	–	–	inhibition [1]: 19%
CSc1ccc(/C=C2\C=C(CC(=O)O)c3cc(F)ccc32)cc1	10%	65%	inhibition [4]: inactive; EC50 (OVCAR-3 [5]): 223 µM
CC(C)(C(=O)O)C1=C/C(=C\c2ccc(-c3ccccc3)cc2)c2ccc(F)cc21	–	58%	IC50 [6]: 2.2 µM
O=C(O)CC1=C/C(=C\c2ccc(-c3ccccc3)cc2)c2ccc(F)cc21	1%	75%	EC50 (MDA-MB-231): 141 µM; IC50 [7]: > 4 µM; inhibition [4]: inactive; IC50 [6]: 0.57 µM; EC50 (OVCAR-3 [5]): 132 µM
CC1=C(CC(=O)O)c2cc(F)ccc2/C1=C/c1ccc([S+](C)[O-])cc1 (configuration not stated) [SULINDAC SULFOXIDE]	–	–	EC50 (OVCAR-3 [5]): 210 µM
CSc1ccc(/C=C2/C(C)=C(CC(=O)O)c3cc(F)ccc32)cc1 [SULINDAC SULFIDE]	–	–	EC50 (MDA-MB-231): 209 µM; growth inhibition (GI) (OVCAR-3 [8]): inactive
CCOC(=O)CC1=C/C(=C\c2ccc(-c3ccccc3)cc2)c2ccc(F)cc21	28%	64%	IC50 [6]: 1.1 µM
COC(=O)CC1=C/C(=C\c2ccc(SC)cc2)c2ccc(F)cc21	9%	39%	–
O=C(O)CC1=C/C(=C\c2ccc(F)c3ccccc23)c2ccc(F)cc21	22%	61%	–
O=C(O)CC1=C/C(=C\c2ccccc2)c2ccc(F)cc21	34%	74%	–
CSc1ccc(/C=C2\C=C(CC(=O)NS(=O)(=O)C(F)(F)F)c3cc(F)ccc32)cc1	15%	65%	EC50 (MDA-MB-231): 215 µM
O=C(O)CC1=C/C(=C\c2ccc(-c3ccccc3)nc2)c2ccc(F)cc21	5%	55%	–
COc1ccc(S(=O)(=O)NC(=O)CC2=C/C(=C\c3ccc(SC)cc3)c3ccc(F)cc32)cc1	8%	58%	–
C#CCOc1ccc(/C=C2\C=C(CC(=O)O)c3cc(F)ccc32)cc1OCC	20%	68%	–
CSc1ccc(/C=C2\C=C(CC(=O)NS(=O)(=O)c3ccc(C(C)C)cc3)c3cc(F)ccc32)cc1	2%	45%	–
